From ChEMBL document CHEMBL1221298, “InCl3 mediated one-pot multicomponent synthesis, anti-microbial, antioxidant and anticancer evaluation of 3-pyranyl indole derivatives” (Bioorg Med Chem Lett, 2010)
Values after ≈ are worked out from the molar mass of the structure shown. Active and inactive are the calls of the source. No cut-off for these calls is given here.

Columns and labels:
Assay type in all cases: functional
[1] = system: Staphylococcus aureus; assay: microbe, parasite or virus in culture; settings: ATCC 9144, 24 h, read-out: IZ
[2] = system: Bacillus cereus; assay: Antimicrobial activity against Bacillus cereus ATCC 11778 at 100 ug/ml after 24 hrs by paper disk diffusion method; settings: ATCC 11778, 24 h, read-out: IZ
[3] = system: Escherichia coli; assay: microbe, parasite or virus in culture; settings: ATCC 25922, 24 h, read-out: IZ
[4] = system: Klebsiella pneumoniae; assay: microbe, parasite or virus in culture; settings: ATCC 11298, 24 h, read-out: IZ
[5] = system: Staphylococcus aureus; assay: microbe, parasite or virus in culture; settings: ATCC 9144, 24 h
[6] = system: Bacillus cereus; assay: microbe, parasite or virus in culture; settings: ATCC 11778, 24 h
[7] = system: Escherichia coli; assay: microbe, parasite or virus in culture; settings: ATCC 25922, 24 h
[8] = system: Klebsiella pneumoniae; assay: microbe, parasite or virus in culture; settings: ATCC 11298, 24 h
[9] = system: Radical scavenging activity; assay: Antioxidant activity assessed as DPPH radical scavenging activity at 50 ug/ml
Procedure, shortened: (§1)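 Each test sample was mixed with 1 ml DPPH in methanol, incubated at 37 °C for 30 min, and read spectrophotometrically at 517 nm with a blank reading. Scavenging % was expressed as the absorbance decrease at 517 nm relative to DPPH solution without test sample.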

[10] = system: Radical scavenging activity; assay: Antioxidant activity assessed as DPPH radical scavenging activity at 100 ug/ml
Procedure, shortened: as §1

[11] = system: Radical scavenging activity; assay: Antioxidant activity assessed as DPPH radical scavenging activity at 200 ug/ml
Procedure, shortened: as §1

[12] = system: Radical scavenging activity; assay: Antioxidant activity assessed as DPPH radical scavenging activity at 400 ug/ml
Procedure, shortened: as §1

[13] = system: Radical scavenging activity; assay: Antioxidant activity assessed as DPPH radical scavenging activity
Procedure, shortened: as §1

[14] = Antioxidant activity assessed as ABTS radical scavenging activity at 50 ug/ml
Procedure, shortened: (§2)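 Test samples at 50, 100, 200 and 400 ug/ml were each mixed with 1 ml of freshly prepared ABTS radical cation solution, adjusted to absorbance 0.7–0.9 at 734 nm. Mixtures reacted 2 h in the dark, then absorbance was read at 734 nm against a blank. Scavenging % was taken as the absorbance decrease relative to ABTS solution without test sample.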

[15] = Antioxidant activity assessed as ABTS radical scavenging activity at 100 ug/ml
Procedure, shortened: as §2

[16] = Antioxidant activity assessed as ABTS radical scavenging activity at 200 ug/ml
Procedure, shortened: as §2

[17] = Antioxidant activity assessed as ABTS radical scavenging activity at 400 ug/ml
Procedure, shortened: as §2

[18] = Antioxidant activity assessed as ABTS radical scavenging activity
Procedure, shortened: as §2

[19] = system: MCF7; assay: Cytotoxicity against human MCF7 cells after 24 hrs by MTT assay; settings: MCF7, 24 h
Procedure, shortened: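 Exponentially growing cells plated at 10⁴ cells/well and allowed to attach, then exposed to test compounds or doxorubicin (dissolved in 0.1% DMSO, diluted in medium; range 1–100) for 24 h; controls received medium with 0.1% DMSO. MTT (1 mg/ml) added for 4 h at 37 °C, formazan dissolved in DMSO, absorbance read at 540 nm; % cytotoxicity calculated from blank-corrected absorbances versus control.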

Row | Structure (SMILES) | zone of inhibition at 100 µg/mL [1] [mm] | zone of inhibition at 100 µg/mL [2] [mm] | zone of inhibition at 100 µg/mL [3] [mm] | zone of inhibition at 100 µg/mL [4] [mm] | MIC [5] [µg/mL] | MIC [6] [µg/mL] | MIC [7] [µg/mL] | MIC [8] [µg/mL] | GI50 [19] [µM] | LC50 (concentration killing 50% of cells) [19] [µM] | TGI [19] [µM] | Activity ([9]; at 50 µg/mL) [%] | Activity ([10]; at 100 µg/mL) [%] | Activity ([11]; at 200 µg/mL) [%] | Activity ([12]; at 400 µg/mL) [%] | IC50 [13] [µg/mL] | Activity ([14]; at 50 µg/mL) [%] | Activity ([15]; at 100 µg/mL) [%] | Activity ([16]; at 200 µg/mL) [%] | Activity ([17]; at 400 µg/mL) [%] | also measured
1 | N#CC1=C(N)OC(c2c[nH]c3ccccc23)=C(C#N)C1c1ccccc1F (stereo not given) | 19 | 14 | 15 | 15 | 23.4 (≈ 65.7 µM) | 22.6 (≈ 63.4 µM) | 27.4 (≈ 76.9 µM) | 30.2 (≈ 84.7 µM) | 22.8 | > 100 | 48.2 |  |  |  |  |  |  |  |  |  | Activity [9]: inactive; Activity [10]: inactive; Activity [11]: inactive; Activity [12]: inactive; Activity [13]: inactive; Activity [14]: inactive; Activity [15]: inactive; Activity [16]: inactive; Activity [17]: inactive; Activity [18]: inactive
2 | N#CC1=C(N)OC(c2c[nH]c3ccccc23)=C(C#N)C1c1ccc(F)cc1 (stereo not given) | 21 | 16 | 18 | 17 | 16.8 (≈ 47.1 µM) | 20.3 (≈ 57 µM) | 26.2 (≈ 73.5 µM) | 20.1 (≈ 56.4 µM) | 28 | > 100 | 52.4 | 26.9 | 28.9 | 31.4 | 36.5 | 901.11 (≈ 2530 µM) | 8.4 | 16.2 | 22.4 | 26.7 | IC50 [18]: 960 µg/mL (≈ 2690 µM)
3 | COc1ccc(C2C(C#N)=C(N)OC(c3c[nH]c4ccccc34)=C2C#N)cc1OC (stereo not given) | 15 | 16 | 17 | 17 | 31.8 (≈ 79.8 µM) | 25.4 (≈ 63.8 µM) | 26.7 (≈ 67 µM) | 21.2 (≈ 53.2 µM) | 20.6 | 72.1 | 37.4 | 55.8 | 57.9 | 59.1 | 62.9 | < 50 | 14.5 | 19.1 | 26.1 | 28.1 | IC50 [18]: 867.28 µg/mL (≈ 2180 µM)
4 | N#CC1=C(N)OC(c2c[nH]c3ccccc23)=C(C#N)C1c1cccc2ccccc12 (stereo not given) | 15 | 16 | 16 | 15 | 28.6 (≈ 73.6 µM) | 26.2 (≈ 67.5 µM) | 28 (≈ 72.1 µM) | 33.2 (≈ 85.5 µM) | 18.2 | 80.2 | 33.9 | 18.8 | 21.8 | 22.8 | 26.4 | 1599.62 (≈ 4120 µM) | 4.7 | 6.8 | 7.7 | 10.4 | IC50 [18]: > 1000 µg/mL
5 | N#CC1=C(N)OC(c2c[nH]c3ccccc23)=C(C#N)C1c1ccc(Br)cc1 (stereo not given) | 20 | 14 | 15 | 16 | 21.3 (≈ 51 µM) | 28 (≈ 67.1 µM) | 25.4 (≈ 60.9 µM) | 26.3 (≈ 63 µM) | 21.8 | > 100 | 48.1 | 46.7 | 49.7 | 54.3 | 57.8 | 117.8 (≈ 282 µM) | 14.2 | 14.6 | 10.6 | 22.7 | IC50 [18]: 947.09 µg/mL (≈ 2270 µM)
